The test system of one assay is HT-29. The assay can be described thus: Cytotoxicity against human HT29 cells after 72 hrs by MTT assay. It is filed as cell-based. In outline:
(§1)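 MTT assay. Cells seeded at 5000-10 000 per well and incubated at 37 °C in CO₂ with compound at 1-100 µg/mL in triplicate wells for 72 h, then MTT added. Absorbance read at 540 nm; % cytotoxicity = 100 × (1 − treated/control). IC50 obtained by nonlinear regression; NA means IC50 above 100 µg/mL.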

For another assay, the system named is KB. Nature of the assay: Cytotoxicity against human KB cells after 72 hrs by MTT assay. It is filed as cell-based. The method, boiled down:
as §1

The nature of assay [1]: Cytotoxicity against human Hep2 cells after 72 hrs by MTT assay. It is filed as cell-based, HEp-2. The method, boiled down: as §1
Assay [2] is described as follows: Cytotoxicity against human ECV304 cells after 72 hrs by MTT assay. It is filed as cell-based, ECV-304. In outline:
as §1

A further assay relates to DU-145. The assay can be described thus: Cytotoxicity against human DU145 cells after 72 hrs by MTT assay. It is filed as cell-based. In outline:
as §1

The nature of assay [3]: Cytotoxicity against human PA1 cells after 72 hrs by MTT assay. It is filed as cell-based, PA-1. In outline:
as §1

A further assay has as its system L132. Nature of the assay: Cytotoxicity against human L132 cells after 72 hrs by MTT assay. It is filed as cell-based. In outline: as §1
The next assay concerns MIA PaCa-2. Nature of the assay: Cytotoxicity against human MiaPaCa2 cells after 72 hrs by MTT assay. It is filed as cell-based. The method, boiled down:
as §1

In a further assay the test system is HEK293. The assay can be described thus: Cytotoxicity against human HEK293 cells after 72 hrs by MTT assay. It is filed as cell-based. In outline: as §1
Where [4] appears, read: Homo sapiens, HT-29, 72 h, read-out: IC50.
The mark [5] stands for this setting: Homo sapiens, KB, 72 h, read-out: IC50.
[6] abbreviates: Homo sapiens, HEp-2, 72 h, read-out: IC50.
[7] abbreviates: Homo sapiens, ECV-304, 72 h, read-out: IC50.
[8] abbreviates: Homo sapiens, DU-145, 72 h, read-out: IC50.
[9] abbreviates: Homo sapiens, PA-1, 72 h, read-out: IC50.
The mark [10] stands for this setting: Homo sapiens, L132, 72 h, read-out: IC50.
The mark [11] stands for this setting: Homo sapiens, MIA PaCa-2, 72 h, read-out: IC50.
Setting [12] is: Homo sapiens, HEK293, 72 h, read-out: IC50.

Values after ≈ are worked out from the molar mass of the structure shown.

For the compound `COc1cc(C2=C(c3ccccc3)C(O[Si](C)(C)C(C)(C)C)CC2=O)cc(OC)c1OC` (centres undefined), the IC50 (in the assay with HT-29 (setting [4]); in the assay with KB (setting [5]); in assay [1] (setting [6]); in [2] (setting [7]); in the assay with DU-145 (setting [8]); in assay [3] (setting [9])) was above 100 µg/mL in each case. Also, the 50% inhibitory concentration (IC50) with L132 (setting [10]), in the assay on MIA PaCa-2 (setting [11]) and in the assay on HEK293 (setting [12]) was above 100 µg/mL each time.

For the compound `COc1ccc(C2=C(c3cc(OC)c(OC)c(OC)c3)/C(=N\O)C(O)C2)cc1OC(C)C` (centres undefined), the IC50 with HT-29 (setting [4]) was determined as 69 µg/mL (≈ 156 µM); with KB (setting [5]), 95 µg/mL (≈ 214 µM); in [1] (setting [6]), 40 µg/mL (≈ 90.2 µM); in [2] (setting [7]) it was 96 µg/mL (≈ 216 µM); in the assay on DU-145 (setting [8]), 81 µg/mL (≈ 183 µM); in assay [3] (setting [9]), 61 µg/mL (≈ 138 µM). Besides, the half-inhibitory concentration (IC50) was determined as 75 µg/mL (≈ 169 µM) in the assay on L132 (setting [10]), 98 µg/mL (≈ 221 µM) in the assay with MIA PaCa-2 (setting [11]) and 36.8 µg/mL (≈ 82.9 µM) with HEK293 (setting [12]).

Consider `COc1ccc(C2=C(c3cc(OC)c(OC)c(OC)c3)C(=O)C(O)C2)cc1NC(=O)c1ccccc1` (centres undefined), for which the IC50 (in the assay with HT-29 (setting [4]); in the assay with KB (setting [5]); in assay [1] (setting [6]); in assay [2] (setting [7]); in the assay with DU-145 (setting [8]); in assay [3] (setting [9])) was above 100 µg/mL each time. The IC50 with L132 (setting [10]), in the assay with MIA PaCa-2 (setting [11]) and in the assay on HEK293 (setting [12]) was above 100 µg/mL throughout.

In the case of `COc1ccc(C2=C(c3cc(OC)c(OC)c(OC)c3)C(=O)CC2O[Si](C)(C)C(C)(C)C)cc1OC` (centres undefined), the 50% inhibitory concentration (IC50) (in the assay with HT-29 (setting [4]); with KB (setting [5]); in [1] (setting [6]); in [2] (setting [7]); with DU-145 (setting [8]); in assay [3] (setting [9])) was above 100 µg/mL in each case. In addition, the IC50 in the assay with L132 (setting [10]), with MIA PaCa-2 (setting [11]) and with HEK293 (setting [12]) was above 100 µg/mL in each case.

Regarding `O/N=C1/CC(O)C(c2ccccc2)=C1c1ccccc1` (centres undefined), the IC50 (with HT-29 (setting [4]); in the assay on KB (setting [5]); in assay [1] (setting [6]); in [2] (setting [7]); in the assay with DU-145 (setting [8]); in assay [3] (setting [9])) was above 100 µg/mL each time. For the same compound, the IC50 with L132 (setting [10]), in the assay with MIA PaCa-2 (setting [11]) and with HEK293 (setting [12]) was above 100 µg/mL throughout.

Turning to `CCOC(=O)COc1ccc(C2=C(c3cc(OC)c(OC)c(OC)c3)C(=O)CC2O)cc1` (centres undefined), the IC50 (with HT-29 (setting [4]); in the assay on KB (setting [5]); in assay [1] (setting [6]); in assay [2] (setting [7]); in the assay with DU-145 (setting [8]); in assay [3] (setting [9])) was above 100 µg/mL in each case. In addition, the half-maximal inhibitory concentration (IC50) in the assay with L132 (setting [10]), with MIA PaCa-2 (setting [11]) and in the assay with HEK293 (setting [12]) was above 100 µg/mL in each case.

`COC(=O)c1cc(C2=C(c3cc(OC)c(OC)c(OC)c3)C(=O)CC2O[Si](C)(C)C(C)(C)C)ccc1OC` (centres undefined): the concentration for half-maximal inhibition (IC50) (in the assay with HT-29 (setting [4]); in the assay with KB (setting [5]); in assay [1] (setting [6]); in assay [2] (setting [7]); in the assay with DU-145 (setting [8]); in [3] (setting [9])) was above 100 µg/mL throughout. For the same compound, the IC50 in the assay on L132 (setting [10]), in the assay with MIA PaCa-2 (setting [11]) and with HEK293 (setting [12]) was above 100 µg/mL throughout.

For `COc1ccc(C2=C(c3cc(OC)c(OC)c(OC)c3)C(=O)C(OC(C)=O)C2)cc1F` (centres undefined), the IC50 in the assay on HT-29 (setting [4]) was below 1 µg/mL; with KB (setting [5]), 33 µg/mL (≈ 76.7 µM); in [1] (setting [6]), below 1 µg/mL; in assay [2] (setting [7]) it was 41 µg/mL (≈ 95.3 µM); in the assay with DU-145 (setting [8]), 16 µg/mL (≈ 37.2 µM); in assay [3] (setting [9]) it was above 100 µg/mL. Also, the concentration for half-maximal inhibition (IC50) in the assay on L132 (setting [10]) is below 1 µg/mL; in the assay with MIA PaCa-2 (setting [11]), 39.5 µg/mL (≈ 91.8 µM); in the assay on HEK293 (setting [12]), 59 µg/mL (≈ 137 µM).

For `COc1ccc(C2=C(c3cc(OC)c(OC)c(OC)c3)C(=O)CC2O)cc1O` (centres undefined), the IC50 was below 1 µg/mL in the assay on HT-29 (setting [4]); below 1 µg/mL in the assay with KB (setting [5]); below 1 µg/mL in assay [1] (setting [6]); above 100 µg/mL in assay [2] (setting [7]); 8 µg/mL (≈ 20.7 µM) in the assay with DU-145 (setting [8]); below 1 µg/mL in [3] (setting [9]). Also, the IC50 with L132 (setting [10]) is below 1 µg/mL; in the assay on MIA PaCa-2 (setting [11]), above 100 µg/mL; in the assay on HEK293 (setting [12]), above 100 µg/mL.

As to `C=CCOc1cc(C2=C(c3cc(OC)c(OC)c(OC)c3)/C(=N\O)C(O)C2)ccc1OC` (centres undefined), the IC50 (with HT-29 (setting [4]); in the assay with KB (setting [5]); in assay [1] (setting [6]); in assay [2] (setting [7]); with DU-145 (setting [8]); in assay [3] (setting [9])) was above 100 µg/mL throughout. Besides, the IC50 in the assay with L132 (setting [10]), in the assay on MIA PaCa-2 (setting [11]) and with HEK293 (setting [12]) was above 100 µg/mL each time.

For the compound `COc1ccc(C2=C(c3cc(OC)c(OC)c(OC)c3)/C(=N\O)CC2OC(C)=O)cc1` (stereo in doubt; 22), the IC50 in the assay on HT-29 (ht-29) amounted to 1.5 µg/mL (≈ 3.51 µM); with KB (kb) it was 5 µg/mL (≈ 11.7 µM); in assay [1] (hep-2) it was 3 µg/mL (≈ 7.02 µM); in [2] (ecv-304), 4 µg/mL (≈ 9.36 µM); with DU-145 (du-145), 20 µg/mL (≈ 46.8 µM); in assay [3] (pa-1), 20 µg/mL (≈ 46.8 µM). Also, the 50% inhibitory concentration (IC50) worked out at 20 µg/mL (≈ 46.8 µM) with L132 (l132), 1 µg/mL (≈ 2.34 µM) in the assay on MIA PaCa-2 (mia paca-2) and 32 µg/mL (≈ 74.9 µM) with HEK293 (hek293).

Values taken from ChEMBL document CHEMBL1143007, “Synthesis and evaluation of 4/5-hydroxy-2,3-diaryl(substituted)-cyclopent-2-en-1-ones as cis-restricted analogues of combretastatin A-4 as novel anticancer agents” (J Med Chem, 2007).
